# Results taken from ChEMBL document CHEMBL4350976, “Sequence modification of heptapeptide selected by phage display as homing device for HT-29 colon cancer cells to improve the anti-tumour activity of drug delivery systems” (Eur J Med Chem, 2019).
# pIC50: −log10 of the molar value. Where a SMILES comes first, the peptide text is derived from it. The star is where a group is joined. X1 = COc1cccc2c1C(=O)c1c(O)c3c(c(O)c1C2=O)C[C@@](O)(/C(C)=N/OCC(=O)*)C[C@@H]3O[C@H]1C[C@H](N)[C@H](O)[C@H](C)O1
# Tests used:
# OVCAR-3 = assay: Cytostatic activity against human OVCAR3 cells preincubated for 24 hrs under serum free condition followed by compound washout and further incubation for 48 hrs in presence of serum by MTT assay; format: functional, cell-based
# Summary of the method: (§1)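 Cells were grown at 37 °C in 5% CO2 in medium with 10% heat-inactivated FBS (20% for OVCAR-3) plus penicillin/streptomycin. The medium was RPMI-1640 for most lines, DMEM for U-87 MG and MRC-5, and IMDM for PE/CA-PJ lines. Seeding was 3×10^3–10×10^3 cells per well. Cells had 24 h compound exposure, a wash, and 48 h further culture. Read-out was MTT, normalized to untreated cells and fitted by nonlinear regression for IC50.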
# CT26.WT = assay: Cytostatic activity against mouse CT26.WT cells preincubated for 24 hrs under serum free condition followed by compound washout and further incubation for 48 hrs in presence of serum by MTT assay; format: functional, cell-based; summary of the method: as §1
# A2058 = assay: Cytostatic activity against human A2058 cells preincubated for 24 hrs under serum free condition followed by compound washout and further incubation for 48 hrs in presence of serum by MTT assay; format: functional, cell-based; summary of the method: as §1
# HCT-116 = assay: Cytostatic activity against human HCT116 cells preincubated for 24 hrs under serum free condition followed by compound washout and further incubation for 48 hrs in presence of serum by MTT assay; format: functional, cell-based; summary of the method: as §1
# HT-29 [1] = assay: Antitumor activity against human HT-29 cells xenografted in SCID mouse assessed as tumor growth inhibition by measuring decrease in tumor growth at 1 mg/kg, ip administered once per week for 2 times starting from 13 days post inoculation measured at day 23 post inoculation; settings: HT-29, ip
# WiDr = assay: Cytostatic activity against human WiDr cells preincubated for 24 hrs under serum free condition followed by compound washout and further incubation for 48 hrs in presence of serum by MTT assay; format: functional, cell-based; summary of the method: as §1
# MDA-MB-231 = assay: Cytostatic activity against human MDA-MB-231 cells preincubated for 24 hrs under serum free condition followed by compound washout and further incubation for 48 hrs in presence of serum by MTT assay; format: functional, cell-based; summary of the method: as §1
# NCI-H1975 = assay: Cytostatic activity against human NCI-H1975 cells preincubated for 24 hrs under serum free condition followed by compound washout and further incubation for 48 hrs in presence of serum by MTT assay; format: functional, cell-based; summary of the method: as §1
# 4T1 = assay: Cytostatic activity against mouse 4T1 cells preincubated for 24 hrs under serum free condition followed by compound washout and further incubation for 48 hrs in presence of serum by MTT assay; format: functional, cell-based; summary of the method: as §1
# NCI-H1650 = assay: Cytostatic activity against human NCI-H1650 cells preincubated for 24 hrs under serum free condition followed by compound washout and further incubation for 48 hrs in presence of serum by MTT assay; format: functional, cell-based; summary of the method: as §1
# MRC5 = assay: Cytostatic activity against human MRC5 cells preincubated for 24 hrs under serum free condition followed by compound washout and further incubation for 48 hrs in presence of serum by MTT assay; format: ADME, cell-based; summary of the method: as §1
# [2] = Cytostatic activity against human PE/CA-PJ15 cells preincubated for 24 hrs under serum free condition followed by compound washout and further incubation for 48 hrs in presence of serum by MTT assay; format: functional, cell-based; summary of the method: as §1
# HT-29 [3] = assay: Cytostatic activity against human HT-29 cells preincubated for 24 hrs under serum free condition followed by compound washout and further incubation for 48 hrs in presence of serum by MTT assay; format: functional, cell-based
# Summary of the method: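 HT-29 cells were exposed to the compound for 24 h, washed, and kept a further 48 h. Viability was read by MTT. Absorbances were normalized to untreated controls and fitted by nonlinear regression to dose-response curves to give IC50.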
# [4] = Drug uptake in nucleus of human HT-29 cells assessed as increase in fluorescence at 50 uM after 90 mins by fluorescence based confocal microscopic analysis; format: ADME, subcellular; settings: ht-29, 1.5 h
# Summary of the method: (§2)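 HT-29 cells were incubated with 50 µM compound in RPMI for 90 min. Imaging was by confocal microscopy, with Dau detected at 550–600 nm emission.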
# HepG2 = assay: Cytostatic activity against human HepG2 cells preincubated for 24 hrs under serum free condition followed by compound washout and further incubation for 48 hrs in presence of serum by MTT assay; format: functional, cell-based; summary of the method: as §1
# [5] = Cytostatic activity against human PECAPJ41 cells preincubated for 24 hrs under serum free condition followed by compound washout and further incubation for 48 hrs in presence of serum by MTT assay; format: functional, cell-based; summary of the method: as §1
# U-87 MG = assay: Cytostatic activity against human U87 cells preincubated for 24 hrs under serum free condition followed by compound washout and further incubation for 48 hrs in presence of serum by MTT assay; format: functional, cell-based, U-87MG ATCC; summary of the method: as §1
# [6] = Cytostatic activity against human WM983B cells preincubated for 24 hrs under serum free condition followed by compound washout and further incubation for 48 hrs in presence of serum by MTT assay; format: functional, cell-based; summary of the method: as §1
# [7] = Toxicity in SCID mouse xenografted with human HT-29 cells assessed as animal death at 1 mg/kg, ip administered once a week (on days 13 and 20) starting from 13 days post inoculation measured upto 23 days post inoculation; format: organism-based; settings: in vivo
# [8] = Cytostatic activity against human M24 cells preincubated for 24 hrs under serum free condition followed by compound washout and further incubation for 48 hrs in presence of serum by MTT assay; format: functional, cell-based; summary of the method: as §1
# HT-29 [9] = assay: Antitumor activity against human HT-29 cells xenografted in SCID mouse assessed as decrease in number of Ki-67 positive cells measured as proliferation index at 1 mg/kg, ip administered once a week (on days 13 and 20) starting from 13 days post inoculation measured at day 23 post inoculation by KI-67-staining based light microscopic analysis (reference value: 100%); format: functional; design: scale not given: the % may be the effect or the level left
# Summary of the method: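 Tumours from the SCID HT-29 orthotopic study were formalin-fixed and paraffin-embedded, cut at 2 µm, and given citrate pH 6 retrieval at 98 °C for 40 min. They were stained with anti-human Ki-67 (1:40, 1 h RT), then a biotinylated link, HRP polymer and AEC. Ki-67+ cells were counted in 5 fields per tumour at 40× magnification. The proliferation index is the % positive cells.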
# B16 = assay: Cytostatic activity against mouse B16 cells preincubated for 24 hrs under serum free condition followed by compound washout and further incubation for 48 hrs in presence of serum by MTT assay; format: functional, cell-based; summary of the method: as §1
# DU-145 = assay: Cytostatic activity against human DU145 cells preincubated for 24 hrs under serum free condition followed by compound washout and further incubation for 48 hrs in presence of serum by MTT assay; format: functional, cell-based; summary of the method: as §1
# PANC-1 = assay: Cytostatic activity against human PANC1 cells preincubated for 24 hrs under serum free condition followed by compound washout and further incubation for 48 hrs in presence of serum by MTT assay; format: functional, cell-based; summary of the method: as §1
# [10] = Toxicity in SCID mouse xenografted with human HT-29 cells assessed as body weight loss at 1 mg/kg, ip administered once a week (on day 13 and 20) starting from 13 days post inoculation measured upto 23 days post inoculation; format: organism-based; settings: in vivo
# PC-3 = assay: Cytostatic activity against human PC3 cells preincubated for 24 hrs under serum free condition followed by compound washout and further incubation for 48 hrs in presence of serum by MTT assay; format: functional, cell-based; summary of the method: as §1
# A549 = assay: Cytostatic activity against human A549 cells preincubated for 24 hrs under serum free condition followed by compound washout and further incubation for 48 hrs in presence of serum by MTT assay; format: functional, cell-based; summary of the method: as §1
# MCF7 = assay: Cytostatic activity against human MCF7 cells preincubated for 24 hrs under serum free condition followed by compound washout and further incubation for 48 hrs in presence of serum by MTT assay; format: functional, cell-based; summary of the method: as §1
# HT-29 [11] = assay: Antitumor activity against human HT-29 cells xenografted in SCID mouse assessed as tumor growth inhibition by measuring decrease in tumor weight at 1 mg/kg, ip administered once a week (on day 13 and 20) starting from 13 days post inoculation measured at day 23 post inoculation relative to control; format: functional; settings: HT-29, ip
# [12] = Retention time of the compound using 0.1% TFA in water and 0.1% TFA in acetonitrile-water (80:20 v/v) as eluents by RP-HPLC analysis; format: physicochemical
# Summary of the method: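 Analytical RP-HPLC. Eluent A was 0.1% TFA in water and eluent B was 0.1% TFA in acetonitrile-water (80:20, v/v). Gradient: 0% B held to 5 min, then to 90% B at 50 min. Flow 1 mL/min, detection at 220 nm. The column was a Phenomenex Aeris Peptide XB-C18 (250×4.6 mm, 3.6 μm) or a Nucleosil C18 (5 μm, 100 Å, 250×4.6 mm), depending on the conjugate series.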
# [13] = Drug uptake in human HT-29 cells at 100 uM incubated for 3 hrs by flow cytometry; format: ADME, cell-based; settings: ht-29, 3 h
# Summary of the method: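 HT-29 cells were exposed to 100 µM conjugate for 3 h. Flow cytometry recorded the percentage of Dau-positive cells and the mean fluorescence intensity, in duplicate.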
# [14] = Stability in 2.5% fetal bovine serum containing medium assessed as drug decomposition measured as Dau=Aoa-LR-OH and H-RYVHLPYAT-NH2 metabolite formation with loss of sugar content at 30 uM measured after 24 hrs by LC/MS analysis; format: ADME, cell-free, Bos taurus; settings: cattle
# Summary of the method: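 Conjugates (30 μM) were incubated at 37 °C in medium containing 2.5% FBS. Samples were taken at 0, 3, 6 and 24 h, quenched with acetic acid, lyophilised, desalted on C18 spin columns and analysed by LC-MS. Cleavage products were identified by mass.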
# [15] = Stability in serum free medium at 30 uM incubated for 3 hrs by LC/MS analysis
# Summary of the method: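 Conjugates (30 μM) were incubated at 37 °C in serum-free medium. Samples were taken at 0 and 3 h, quenched with acetic acid, lyophilised, desalted on C18 spin columns and analysed by LC-MS.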
# [16] = Drug uptake in human HT-29 cells at 50 uM after 90 mins by fluorescence based confocal microscopic analysis; format: ADME, cell-based; settings: ht-29, 1.5 h; summary of the method: as §2
structure (smiles),measurement,setting,value
COc1cccc2c1C(=O)c1c(O)c3c(c(O)c1C2=O)C[C@@](O)(C(C)=O)C[C@@H]3O[C@H]1C[C@H](N)[C@H](O)[C@H](C)O1 [DAUNORUBICIN],pIC50,OVCAR-3,6.33
same,pIC50,CT26.WT,6.90
same,pIC50,A2058,7.48
same,pIC50,HCT-116,6.90
same,inhibition in vivo at 1 mg/kg,HT-29 [1],30%
same,pIC50,WiDr,6.62
same,pIC50,MDA-MB-231,7.28
same,pIC50,NCI-H1975,7.88
same,pIC50,4T1,7.39
same,pIC50,NCI-H1650,7.32
same,pIC50,MRC5,6.59
same,pIC50,[2],7.57
same,pIC50,HT-29 [3],6.69
same,Drug uptake,[4],Active
same,pIC50,HepG2,7.67
same,pIC50,[5],7.59
same,pIC50,U-87 MG,7.55
same,pIC50,[6],7.35
same,Activity,[7],Toxic
same,pIC50,[8],7.03
same,Activity,HT-29 [9],94%
same,pIC50,B16,8.05
same,pIC50,DU-145,7.61
same,pIC50,PANC-1,6.33
same,Activity,[10],Toxic
same,pIC50,PC-3,7.59
same,pIC50,A549,7.17
same,pIC50,MCF7,6.54
same,inhibition in vivo at 1 mg/kg,HT-29 [11],84%
COc1cccc2c1C(=O)c1c(O)c3c(c(O)c1C2=O)C[C@@](O)(/C(C)=N/OCC(=O)N[C@@H](CC(C)C)C(=O)N[C@@H](CCCNC(=N)N)C(=O)N[C@@H](CCCNC(=N)N)C(=O)N[C@@H](Cc1ccc(O)cc1)C(=O)N[C@H](C(=O)N[C@@H](Cc1cnc[nH]1)C(=O)N[C@@H](CC(C)C)C(=O)N1CCC[C@H]1C(=O)N[C@@H](Cc1ccc(O)cc1)C(=O)N[C@@H](C)C(=O)N[C@H](C(N)=O)[C@@H](C)O)C(C)C)C[C@@H]3O[C@H]1C[C@H](N)[C@H](O)[C@H](C)O1 (X1-LRRYVHLPYAT-NH2),Retention time,[12],31.2 to 31.3 min
same,Drug uptake,[13],Not Active
same,Stability,[14],Unstable
same,Stability,[15],Stable
same,pIC50,HT-29 [3],< 4.30
same,Drug uptake,[16],Not Active
